Test results: paper PMC4954844 (European Journal of Drug Metabolism and Pharmacokinetics, 2015)
Read-outs that look alike come from different tables or passages of the source.

Assays:
[1] = format: in vivo, male Crl:CD-1 mice
In short: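 Male Crl:CD-1 mice (8–10 weeks, bred in-house) were fasted overnight with water and dosed at 50 mg/kg into the tail vein. 3–4 per time point were exsanguinated up to 60 min. Serum was clotted at room temperature, then spun. Brain, muscle, kidneys, liver, gut and lungs were homogenized 1:4 w/v in 0.1 M PBS. Samples were stored at −80 °C.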

[2] = Urinary excretion of unchanged LSF in mice; format: in vivo; details: 50 mg/kg i.v., within 4 h, unpublished data
In short: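 Three mice received 50 mg/kg intravenously and were housed in metabolic cages. All urine was collected at 2 and 4 h post-dose with volumes recorded. Unchanged drug was quantified by the chiral HPLC-UV method after validation for murine urine, expressed as percent of dose excreted within 4 h.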

[3] = PBPK simulation and clearance scaling of LSF to a 70-kg human subject
[4] = Human pharmacokinetic study of LSF; format: in vivo; details: plasma, iv, 3 mg/kg
[5] = tested on: human liver microsomes (CYP3A4, CYP2A6); details: biphasic, cited from earlier work
[6] = tested on: human liver microsomes (CYP1A2 and a non-cytochrome P450 enzyme); details: biphasic, ref Lee and Slattery [1997]; cited from earlier work
[7] = ref Nicklasson et al. [2002], cited from earlier work
[8] = ref Bursten et al. [1998], cited from earlier work
[9] = mice, ref Wyska et al. [2007], cited from earlier work
[10] = mice, final PBPK model estimate
[11] = CYP2A6, ref Shin and Slattery [1998]
[12] = CYP3A4, ref Shin and Slattery [1998]

C[C@@H](O)CCCCn1c(=O)c2c(ncn2C)n(C)c1=O [LSF, (−)-R-1-(5-hydroxyhexyl)-3,7-dimethylxanthine]
Kp ([1]; male, Crl:CD-1, mouse, brain/serum, iv, 50 mg/kg): 0.345 | Kp ([1]; male, Crl:CD-1, mouse, gut/serum, iv, 50 mg/kg): 0.892 | clearance ([1]; male, Crl:CD-1, mouse, intravenous, 50 mg/kg): 5.43 mL/min | concentration at 60 min ([1]; male, Crl:CD-1, mouse, iv, 50 mg/kg): < 1000 ng/mL | Kp ([1]; male, Crl:CD-1, mouse, kidneys/serum, iv, 50 mg/kg): 0.777 | Kp ([1]; male, Crl:CD-1, mouse, liver/serum, iv, 50 mg/kg): 0.859 | Kp ([1]; male, Crl:CD-1, mouse, lungs/serum, iv, 50 mg/kg): 0.758 | Kp ([1]; male, Crl:CD-1, mouse, muscle/serum, iv, 50 mg/kg): 0.64 | clearance ([1]; male, Crl:CD-1, mouse, serum, iv, 50 mg/kg): 1.44 mL/min | K M (LSF concentration at 50 % of the maximum rate of metabolism) [1, 10]: 1.777 µg/mL | V max (maximum rate of metabolism) [1, 10]: 9.644 µg/min | mean percentage of LSF dose excreted unchanged with urine [2]: 0.71 ± 0.13% | in vivo whole liver intrinsic clearance ([3]; calculated from human liver microsome Vmax/KM data and Eq. 11): 1,545.24 ml/min | plasma hepatic clearance ([3]; calculated from the in vivo intrinsic clearance (Eq. 12)): 477.54 mL/min | clearance [4]: 1280 mL/min | K M, lisofylline diol formation, high K M enzyme [5, 11]: 4230 µM | V max, lisofylline diol formation, high K M enzyme [5, 11]: 0.429 nmol/min/mg of protein | K M, lisofylline diol formation, low K M enzyme [5, 12]: 23 µM | V max, lisofylline diol formation, low K M enzyme [5, 12]: 0.0565 nmol/min/mg of protein | K M, formation of pentoxifylline from LSF, second (high K M) enzyme [6]: 158 µM | V max, formation of pentoxifylline from LSF, second (high K M) enzyme [6]: 0.928 nmol/min/mg | fraction unbound (fu) in human plasma ([7]; human plasma): 0.54 | blood to plasma LSF concentration ratio (CB/Cp) ([7]; human): 0.77 | maximum concentration (C max), observed ([8]; human subjects, oral 6 mg/kg): 226 ± 99.10 ng/mL | time to C max, observed ([8]; human subjects, oral 6 mg/kg): 0.53 ± 0.26 h | bioavailability ([8]; humans, oral): 5.9% | first-order absorption rate constant (ka) ([9]; oral administration): 0.024 min⁻¹ | fraction of the dose absorbed following oral administration (F) ([9]; oral administration): 0.16 | bioavailability ([9]; oral): 16%
